Shown is part of a subset that was picked to be rich in hits.
E-sel inducer: E-selectin induction on HUVECs; HUVEC E-selectin immunofluorescence imaging; normalized: neutral wells 0, TNF-alpha wells 100; P16581; actives 0.37% (n = 260,000); activation, % at 7.58 µM;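 active = mean E-selectin-positive cell signal at least 10% of the positive control, reached in at least 60% of replicates, without over 20% cell loss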
Target sequence (P16581 whole entry, looked up): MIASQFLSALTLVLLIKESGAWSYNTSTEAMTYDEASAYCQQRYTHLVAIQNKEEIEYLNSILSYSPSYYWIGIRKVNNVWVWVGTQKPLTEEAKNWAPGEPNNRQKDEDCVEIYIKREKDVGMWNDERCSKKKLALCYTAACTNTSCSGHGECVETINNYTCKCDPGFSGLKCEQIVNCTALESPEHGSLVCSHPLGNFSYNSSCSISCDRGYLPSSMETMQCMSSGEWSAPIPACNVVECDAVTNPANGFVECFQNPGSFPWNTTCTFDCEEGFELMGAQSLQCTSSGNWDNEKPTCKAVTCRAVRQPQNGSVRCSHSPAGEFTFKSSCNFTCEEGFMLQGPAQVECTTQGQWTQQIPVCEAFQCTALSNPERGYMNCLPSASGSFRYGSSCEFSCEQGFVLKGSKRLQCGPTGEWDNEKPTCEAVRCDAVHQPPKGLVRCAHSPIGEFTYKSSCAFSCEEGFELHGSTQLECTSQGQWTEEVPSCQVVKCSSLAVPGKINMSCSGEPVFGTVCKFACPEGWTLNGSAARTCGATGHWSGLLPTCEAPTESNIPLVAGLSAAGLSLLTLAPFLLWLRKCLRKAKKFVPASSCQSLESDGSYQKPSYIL
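Read-out basis: % PE-positive cells; Test system: HUVEC primary endothelial cells; Technique: immunofluorescence imaging; Dosing: single-point compound dose.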
Each line names hits and unclear results; the compound was inactive in the other large screens; ! = not confirmed by another sample.

COc1ccc(C(=O)Nc2ccc3[nH]ncc3c2)cc1	none
COc1cccc(S(=O)(=O)Nc2ccc3c(c2)[C@H]2C[C@@H](CC(=O)NCc4ccc(Cl)cc4)O[C@H](CO)[C@H]2O3)c1	none
COc1cccc(S(=O)(=O)N[C@H]2CC[C@@H](CCN)O[C@@H]2CO)c1	none
CN1c2ccc(-c3cccc(F)c3)cc2[C@@H]2[C@@H](CCN2S(=O)(=O)c2cccc(F)c2)[C@H]1CO	none
O=C1NC(=S)S/C1=C\C=C\c1ccc([N+](=O)[O-])o1	E-sel inducer 248
O=C(NC1CCCC1)c1cc(-c2ccccc2O)on1	E-sel inducer 47
Cc1ccc(S(=O)(=O)Nc2ccc3c(c2)C(=O)N([C@H](C)CO)C[C@@H](C)[C@H](CN(C)S(=O)(=O)c2ccc(Cl)cc2)O3)cc1	none
C[C@@H]1CN([C@@H](C)CO)C(=O)c2cc(NC(=O)Nc3ccc(C(F)(F)F)cc3)ccc2O[C@@H]1CN(C)Cc1ccc(Oc2ccccc2)cc1	E-sel inducer 100
COCC(=O)N(C)C[C@@H]1Oc2cc(-c3ccc(F)cc3)ccc2S(=O)(=O)N([C@H](C)CO)C[C@H]1C	E-sel inducer 58!
CN(CC(=O)Nc1cccc(F)c1)CC(=O)N1CCc2ccccc21	E-sel inducer 182
C/C=C/c1ccc2c(c1)O[C@@H](CN(C)C(=O)Nc1ccc(F)cc1)[C@H](C)CN([C@H](C)CO)S2(=O)=O	none
COc1cccc(S(=O)(=O)N2CC[C@@H]3[C@H](CO)Nc4ccc(C5=CCCCC5)cc4[C@@H]32)c1	none
CCCNC(=O)N1[C@@H]2CN(C(=O)C3CC3)c3ccccc3[C@@H]2[C@@H]1CO	none
C[C@H]1CN([C@@H](C)CO)C(=O)Cc2cc(NC(=O)CCCCCC(=O)Nc3ccccc3N)ccc2O[C@@H]1CN(C)C(=O)Nc1ccc2c(c1)OCO2	none
Cc1ccc(NC(=S)Nc2cc(-c3ccccc3)[nH]n2)cc1Cl	none
O=C(Nc1cccnc1)c1cc(-c2ccccc2O)on1	none
CCN(CC)CCN(C(=O)Cn1nnc(-c2ccc(C)o2)n1)C(C(=O)NC(C)(C)C)c1cccs1 (configuration not stated)	E-sel inducer 128
C[C@H](CO)N1C[C@H](C)[C@H](CN(C)C(=O)Nc2ccc3c(c2)OCO3)Oc2ccc(NC(=O)CCCCCC(=O)Nc3ccccc3N)cc2CC1=O	E-sel inducer 392
CCOC(=O)c1ccc(NC(=O)c2cc(C)nn2-c2ccccc2)cc1	none
CC(C)NC(=O)Nc1ccc2c(c1)C(=O)N([C@@H](C)CO)C[C@H](C)[C@H](CN(C)Cc1ccc(C(=O)O)cc1)O2	none
C[C@H](CO)N1C[C@H](C)[C@H](CN(C)Cc2ccc(Oc3ccccc3)cc2)Oc2ccc(NC(=O)CCCCCC(=O)Nc3ccccc3N)cc2CC1=O	E-sel inducer 50
O=S(=O)(c1ccccc1F)N1CC[C@H]2[C@H](CO)Nc3ccc(-c4ccccc4)cc3[C@H]21	none
C[C@@H]1CN([C@H](C)CO)C(=O)c2cc(NC(=O)Nc3ccc(C(F)(F)F)cc3)ccc2O[C@H]1CN(C)Cc1ccc(Oc2ccccc2)cc1	none
O=C(CC(F)(F)F)N1C[C@@H]2[C@H](c3ccccc31)[C@@H](CO)N2C(=O)C1CCOCC1	none
COc1ccc(NC(=O)Nc2cccc3c2O[C@@H](CN(C)C(=O)NC2CCCCC2)[C@@H](C)CN([C@H](C)CO)C3=O)cc1	E-sel inducer 38
C[C@@H]1CCCCO[C@H](CN(C)Cc2ccncc2)[C@@H](C)CN([C@H](C)CO)C(=O)c2cc(NC(=O)c3ccccc3)ccc2O1	none
CC(C)C#Cc1ccc([C@@H]2[C@@H](CO)N3CCCCN(S(=O)(=O)Cc4ccccc4)C[C@H]23)cc1	none
CCS(=O)(=O)Nc1ccc2c(c1)C(=O)N(C)C[C@@H](OC)[C@H](C)CN(C(=O)c1ccc3c(c1)OCO3)[C@H](C)CO2	none
CCn1c(CNc2ccc(Cl)cc2)nnc1SCC#N	E-sel inducer 56
COc1ccc(S(=O)(=O)N(C)C[C@H]2OCc3ccccc3-c3ccccc3C(=O)N([C@H](C)CO)C[C@H]2C)cc1	none
Cc1noc(C)c1NC(=O)Nc1ccc2c(c1)C(=O)N([C@H](C)CO)C[C@@H](C)[C@H](CN(C)CC1CCCCC1)OCCCC[C@@H](C)O2	none
C[C@H]1CN([C@@H](C)CO)S(=O)(=O)c2ccc(C#CC3CC3)cc2O[C@H]1CN(C)S(C)(=O)=O	none
C[C@H]1CCCCO[C@@H](CN(C)S(=O)(=O)c2ccc(F)cc2)[C@@H](C)CN([C@@H](C)CO)C(=O)c2cc(NS(=O)(=O)c3ccc(F)cc3)ccc2O1	none
C[C@H](CO)N1C[C@H](C)[C@@H](CN(C)C(=O)Nc2ccc3c(c2)OCO3)Oc2ccc(NC(=O)CCCCCC(=O)Nc3ccccc3N)cc2CC1=O	none
CCSc1nnc(CNc2ccc(F)cc2)n1CC1CCCO1 (configuration not stated)	none
OCCN1CCN(c2cc(-c3ccc4ccccc4c3)nc3ccnn23)CC1	none
C[C@H]1CN([C@@H](C)CO)C(=O)Cc2cc(NC(=O)CCCCCC(=O)Nc3ccccc3N)ccc2O[C@@H]1CN(C)C(=O)Nc1ccccc1	none
Fc1ccc(NC(=S)Nc2cc(-c3ccccc3)[nH]n2)cc1Cl	E-sel inducer 30
COc1ccc(C(=O)Nc2nnc(S(=O)(=O)N3CCCCCC3)s2)cc1OC	none
COc1ccc(OC)c(C(=O)Nc2ccc3[nH]ccc3c2)c1	none
COc1ccc2c3c([nH]c2c1)[C@H](CO)N(CC1CC1)CC31CN(C(=O)c2ccccc2)C1	none
C[C@@H]1CCCCO[C@H](CN(C)CC2CCCCC2)[C@@H](C)CN([C@H](C)CO)C(=O)c2cc(NC(=O)CCCCCC(=O)Nc3ccccc3N)ccc2O1	none
O=C(Nc1ccc2c(c1)[C@@H]1C[C@H](CC(=O)N3CCCCC3)O[C@@H](CO)[C@@H]1O2)NC1CCCCC1	none
COc1ccc(NC(=O)N(C)C[C@@H]2Oc3ccc(NC(=O)c4ccncc4)cc3CC(=O)N([C@@H](C)CO)C[C@@H]2C)cc1	E-sel inducer 81.3
COc1ccc(S(=O)(=O)Nc2cccc3c2O[C@H](CN(C)C(=O)Nc2cccc4ccccc24)[C@@H](C)CN([C@@H](C)CO)C3=O)cc1	none
C[C@@H]1CN([C@H](C)CO)C(=O)Cc2cc(NC(=O)c3ccncc3)ccc2O[C@H]1CN(C)C(=O)Nc1ccc(F)cc1	none
C[C@H](CO)N1C[C@H](C)[C@H](CN(C)C(=O)c2ccc(F)cc2)Oc2ncc(/C=C/c3ccccc3)cc2C1=O	none
C[C@H](CO)N1C[C@H](C)[C@H](CN(C)CC2CCCCC2)Oc2c(NC(=O)Nc3ccc(F)cc3)cccc2C1=O	none
C[C@@H]1CN([C@@H](C)CO)C(=O)CCCn2nncc2CO[C@@H]1CN(C)Cc1ccc2c(c1)OCO2	none
C[C@@H]1CN([C@@H](C)CO)C(=O)c2cc(NC(=O)CCCCCC(=O)Nc3ccccc3N)ccc2O[C@H]1CN(C)C(=O)Nc1ccccc1	none
C[C@@H]1CN([C@H](C)CO)S(=O)(=O)c2ccc(-c3ccccc3)cc2O[C@H]1CN(C)S(C)(=O)=O	E-sel inducer 58
COc1ccc(S(=O)(=O)Nc2ccc3c(c2)CC(=O)N([C@@H](C)CO)C[C@@H](C)[C@H](CN(C)C(=O)NC2CCCCC2)O3)cc1	none
CC(C)c1ccc(C(=O)Nc2nnc(S(=O)(=O)N3CCCCC3)s2)cc1	E-sel inducer 44.8
COc1ccc(NC(=O)Nc2cccc3c2O[C@@H](CN(C)C(=O)NC2CCCCC2)[C@H](C)CN([C@@H](C)CO)C3=O)cc1	none
C[C@@H]1CN([C@@H](C)CO)C(=O)c2cccc(NC(=O)Nc3ccc(F)cc3)c2O[C@H]1CN(C)CC1CCCCC1	E-sel inducer 58
Cc1noc(C)c1NC(=O)N(C)C[C@H]1Oc2ccc(NC(=O)CCCCCC(=O)Nc3ccccc3N)cc2CC(=O)N([C@@H](C)CO)C[C@@H]1C	none
COc1ccc(NC(=O)Nc2ccc3c(c2)CC(=O)N([C@H](C)CO)C[C@H](C)[C@H](CN(C)S(=O)(=O)c2ccc(C)cc2)O3)cc1	none
COc1ccc(S(=O)(=O)N(C)C[C@@H]2OCCCC[C@@H](C)Oc3ccc(NC(=O)Nc4cccc5ccccc45)cc3C(=O)N([C@H](C)CO)C[C@H]2C)cc1	none
COc1ccc(S(=O)(=O)N(C)C[C@H]2Oc3c(NS(=O)(=O)c4ccc(F)cc4)cccc3C(=O)N([C@@H](C)CO)C[C@H]2C)cc1	none
COc1ccc(NC(=O)N(C)C[C@H]2Oc3ccc(NC(=O)CCCCCC(=O)Nc4ccccc4N)cc3CC(=O)N([C@H](C)CO)C[C@@H]2C)cc1	none
COc1ccccc1-c1cn(CC[C@H]2CC[C@@H](NC(=O)NC(C)C)[C@@H](CO)O2)nn1	none
C[C@H]1CN([C@@H](C)CO)C(=O)Cc2cc(NC(=O)CCCCCC(=O)Nc3ccccc3N)ccc2O[C@H]1CN(C)Cc1ccc(Oc2ccccc2)cc1	none
COCC(=O)N(C)C[C@H]1Oc2cc(-c3ccc(C)cc3)ccc2S(=O)(=O)N([C@H](C)CO)C[C@H]1C	none
COc1ccc(S(=O)(=O)Nc2cccc3c2O[C@H](CN(C)C(=O)Nc2cccc4ccccc24)[C@@H](C)CN([C@H](C)CO)C3=O)cc1	E-sel inducer 28
